# Experimental data collected from several papers.
# Lines come from different studies, so protocols differ.
# Target: Receptor tyrosine-protein kinase erbB-4 (ERBB4, Homo sapiens, UniProt Q15303)
SMILES,read-out,technique,tested at,remaining binding
O=C(c1ccc(Nc2nccc(-c3cc4ccccc4s3)n2)cc1)N1CCC(N2CCCC2)CC1,binding,competition with immobilised ligand,1 µM,93%
CNC(=O)[C@@H]1CC[C@@H](n2c(-c3ccc4cnccc4c3)nc3ccc(C(=O)NCc4cccc(C(N)=O)c4)cc32)C1,binding,competition with immobilised ligand,1 µM,100%
CN(c1nccc(-c2cnn3ncccc23)n1)C1CC1,binding,,1 µM,100%
C[C@@H](c1ccc(-n2cnc3c(N)ncnc32)cc1)N1CCc2nn(C)c(Cc3ccccc3)c2C1=O,binding,competition with immobilised ligand,0.1 µM,73%
CN(C)C(=O)Cn1cc(-c2nc(C3(c4ccc(-c5cnc(N)nc5)cc4)CC3)no2)cn1,cell-free assay,competition with immobilised ligand,1 µM,100%
CN(C)c1nccc(-c2cnn3ncccc23)n1,binding,,1 µM,81%
Nc1c(C(=O)NCc2ccc(C(=O)NCCCC3CCCCC3)cc2)cnn1-c1ccccc1,cell-free assay,competition with immobilised ligand,0.1 µM,89%
CN(C)c1nccc(-c2cnc3ncccn23)n1,binding,,1 µM,89%
N#CC1(c2ccccn2)CCN(Cc2cc(C(=O)N3CCCC3)c(=O)n3ccccc23)CC1,cell-free assay,competition with immobilised ligand,1 µM,85%
O=C(NCCCN1CCOCC1)c1ccc(Nc2ncc(Cl)c(-c3ccc(Cl)s3)n2)cc1,binding,competition with immobilised ligand,1 µM,100%
CC(C)(C)c1ccc(-c2nc(CBr)nn2-c2cccc(O)c2)cc1,cell-free assay,competition with immobilised ligand,10 µM,88%
O=C(N[C@H]1CCCCC/C=C\C2C[C@@]2(C(=O)O)NC(=O)[C@@H]2C[C@@H](Oc3ccncc3)CN2C1=O)OC1CCCC1 (stereo partly shown),binding,competition with immobilised ligand,1 µM,100%
N#Cc1ccccc1CSc1nnc2c(n1)[nH]c1ccccc12,binding,competition with immobilised ligand,10 µM,74%
O=C(NCCCN1CCOCC1)c1ccc(Nc2nccc(-c3cc4ccccc4s3)n2)cc1,binding,competition with immobilised ligand,1 µM,86%
CC1CCCN1c1nccc(-c2cnn3ncccc23)n1 (stereo not shown),binding,,1 µM,98%
O=C(NCC1CCOCC1)c1n[nH]cc1NC(=O)c1c(F)cccc1F,binding,competition with immobilised ligand,1 µM,100%
N[C@H]1CCN(c2nccc(-c3cnn4ncccc34)n2)C1,binding,,1 µM,84%
Cc1noc([C@H]2C[C@@H](c3ccc(C(F)(F)F)cc3)CN(C(=O)N3CCS(=O)(=O)C3)C2)n1,cell-free assay,competition with immobilised ligand,1 µM,100%
C[C@@H]1CCN(c2nccc(-c3cnn4ncccc34)n2)C1,binding,,1 µM,79%
COc1ncc2cc3ccccc3nc2c1C#N,cell-free assay,competition with immobilised ligand,5 µM,96%
COc1ccc2c(c1)O[C@@H](c1ccc(OC)c(OC)c1)C[C@H]2NC(=O)C1(c2ccc3c(c2)OC(F)(F)O3)CC1,cell-free assay,competition with immobilised ligand,1 µM,90%
c1cncc(-c2cccc(Nc3nccc(NC4CCCCC4)n3)c2)c1,binding,competition with immobilised ligand,10 µM,85%
